Measured values published in PMC3674249 (Nature Communications, 2013).
Entries after “also recorded” stand apart in the source; their conditions may differ. Blank lines part the entries; values can stand above or below the compound they belong to.

Legend:
ChEH [1] = biological target: T1, ChEH (Homo sapiens, UniProt Q15125+Q9UBM7); assay: ChEH activity in whole MCF-7 cells; format: cell-based; conditions: for IC50 of ChEH inhibition, fold higher than DDA / ChEH inhibition (in words): MCF-7 cells
T1 sequence (Q15125 whole entry): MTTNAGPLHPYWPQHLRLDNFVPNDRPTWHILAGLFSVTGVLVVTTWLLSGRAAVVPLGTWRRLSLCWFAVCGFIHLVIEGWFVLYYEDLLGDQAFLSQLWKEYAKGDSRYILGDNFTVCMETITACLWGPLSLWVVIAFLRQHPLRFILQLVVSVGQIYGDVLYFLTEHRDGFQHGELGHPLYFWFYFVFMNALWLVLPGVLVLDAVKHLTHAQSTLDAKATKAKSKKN
T1 sequence (Q9UBM7 whole entry): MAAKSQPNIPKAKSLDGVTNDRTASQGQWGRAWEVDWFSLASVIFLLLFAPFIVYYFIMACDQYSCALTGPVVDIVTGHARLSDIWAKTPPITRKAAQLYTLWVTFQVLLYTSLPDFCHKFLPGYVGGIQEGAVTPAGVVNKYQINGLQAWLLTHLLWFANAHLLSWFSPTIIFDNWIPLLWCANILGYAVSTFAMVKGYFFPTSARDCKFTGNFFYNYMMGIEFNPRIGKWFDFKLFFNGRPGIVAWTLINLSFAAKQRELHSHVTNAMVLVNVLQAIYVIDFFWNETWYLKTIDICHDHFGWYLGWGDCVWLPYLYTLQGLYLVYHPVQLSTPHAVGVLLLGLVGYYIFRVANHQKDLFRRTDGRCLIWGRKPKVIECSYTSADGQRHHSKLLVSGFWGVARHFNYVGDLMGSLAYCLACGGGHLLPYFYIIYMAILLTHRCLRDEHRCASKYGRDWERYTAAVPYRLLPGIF
Outline: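 Whole MCF-7 cells were grown in RPMI with 5% FBS. Conversion to [14C]-CT was resolved by TLC and quantified by densitometry. IC50 came from dose–response curves, as mean±s.e.m. of three independent experiments.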

ChEH [2] = conditions: microsomes from rat liver; cited from earlier work
B16F10 melanoma tumours = B16F10 melanoma tumours implanted s.c. into immunocompetent mice; format: in vivo, mouse
Outline: (§1)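 Female mice, 6–8 weeks old, held specific-pathogen-free after 2 weeks quarantine. Strains were C57BL/6 for B16F10 and BALB/c for TS/A. 35,000 exponentially growing cells in 150 μl PBS were implanted s.c. into the flank. Dosing was s.c. every 5 days from implantation day, with a s.c. vehicle control (n=10 per group). Survival was by Kaplan–Meier with log-rank test.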

rat mEH = biological target: T2, rat mEH (Rattus norvegicus, UniProt P07687); assay: mEH activity assay; format: biochemical
T2 sequence (P07687 1-455): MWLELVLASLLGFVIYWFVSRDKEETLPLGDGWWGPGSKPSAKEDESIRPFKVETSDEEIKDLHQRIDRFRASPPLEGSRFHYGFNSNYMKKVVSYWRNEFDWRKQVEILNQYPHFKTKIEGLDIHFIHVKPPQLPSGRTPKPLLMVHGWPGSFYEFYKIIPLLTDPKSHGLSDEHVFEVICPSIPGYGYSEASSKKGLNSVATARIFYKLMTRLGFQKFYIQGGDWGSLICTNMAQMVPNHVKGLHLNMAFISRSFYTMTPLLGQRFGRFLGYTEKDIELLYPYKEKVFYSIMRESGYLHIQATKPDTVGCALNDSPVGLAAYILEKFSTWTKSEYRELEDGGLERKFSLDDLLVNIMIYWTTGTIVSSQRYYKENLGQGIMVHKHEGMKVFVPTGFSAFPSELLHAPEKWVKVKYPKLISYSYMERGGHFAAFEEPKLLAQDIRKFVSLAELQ

TS/A cells = assay: TS/A cell differentiation in vitro; format: cell-based, mouse; conditions: 24 h
ChEH [3] = biological target: T3, ChEH (Mus musculus, UniProt O88455+P70245); assay: ChEH activity in murine mammary TSA cells; format: cell-based
T3 sequence (P70245 1-230): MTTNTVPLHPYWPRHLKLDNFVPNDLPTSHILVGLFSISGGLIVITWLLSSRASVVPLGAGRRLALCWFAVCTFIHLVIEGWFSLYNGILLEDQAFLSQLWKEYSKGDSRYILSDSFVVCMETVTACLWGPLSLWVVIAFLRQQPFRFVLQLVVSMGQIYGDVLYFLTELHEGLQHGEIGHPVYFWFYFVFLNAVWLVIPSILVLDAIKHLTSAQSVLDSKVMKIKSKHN
T3 sequence (O88455 1-471): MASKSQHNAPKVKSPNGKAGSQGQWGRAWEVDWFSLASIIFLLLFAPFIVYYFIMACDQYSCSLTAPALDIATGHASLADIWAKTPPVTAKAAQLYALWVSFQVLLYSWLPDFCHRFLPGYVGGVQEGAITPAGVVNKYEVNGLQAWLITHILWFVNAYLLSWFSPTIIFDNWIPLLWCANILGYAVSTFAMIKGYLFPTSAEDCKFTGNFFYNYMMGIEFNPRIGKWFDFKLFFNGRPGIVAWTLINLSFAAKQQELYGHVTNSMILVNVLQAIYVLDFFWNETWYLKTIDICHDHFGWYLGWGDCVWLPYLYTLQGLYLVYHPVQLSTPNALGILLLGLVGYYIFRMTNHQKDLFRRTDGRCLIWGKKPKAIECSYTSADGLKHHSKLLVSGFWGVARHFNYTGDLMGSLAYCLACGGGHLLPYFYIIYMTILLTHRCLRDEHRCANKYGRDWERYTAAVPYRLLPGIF

TS/A mammary tumours = TS/A mammary tumours implanted s.c. into immunocompetent mice; format: in vivo, mouse
Outline: as §1

Human sEH = biological target: T4, Human sEH (Homo sapiens, UniProt P34913); assay: sEH activity assay; format: biochemical
T4 sequence (P34913 1-555): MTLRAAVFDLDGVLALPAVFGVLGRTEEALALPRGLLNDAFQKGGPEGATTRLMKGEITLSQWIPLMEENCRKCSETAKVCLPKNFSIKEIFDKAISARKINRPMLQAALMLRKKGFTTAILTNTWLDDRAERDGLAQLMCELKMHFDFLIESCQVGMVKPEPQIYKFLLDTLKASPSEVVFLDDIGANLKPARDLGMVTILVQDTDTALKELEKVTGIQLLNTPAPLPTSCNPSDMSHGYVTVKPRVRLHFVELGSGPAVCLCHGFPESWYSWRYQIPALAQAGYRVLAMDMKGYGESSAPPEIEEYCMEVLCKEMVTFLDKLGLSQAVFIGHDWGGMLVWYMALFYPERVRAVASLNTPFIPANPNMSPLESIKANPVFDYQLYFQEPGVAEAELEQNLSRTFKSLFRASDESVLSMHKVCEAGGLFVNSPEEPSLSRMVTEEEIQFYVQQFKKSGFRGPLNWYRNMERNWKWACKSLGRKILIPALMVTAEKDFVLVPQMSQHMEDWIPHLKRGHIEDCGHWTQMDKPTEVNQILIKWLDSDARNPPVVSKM

B16F10 cells = assay: B16F10 cell differentiation in vitro; format: cell-based, mouse; conditions: 24 h
ChEH [4] = biological target: T1, ChEH; assay: Modality of ChEH inhibition in MCF-7 cell extracts; format: biochemical; conditions: MCF-7 cell extracts, 0.5, 1 and 5 μM DDA; Km increased, Vmax unchanged
ChEH [5] = biological target: T3, ChEH; assay: ChEH activity in murine melanoma B16F10 cells; format: cell-based
ChEH [6] = biological target: T1, ChEH; assay: ChEH activity in human melanoma SK-Mel-28 cells; format: cell-based
ER = assay: ER-dependent transcriptional activity; format: cell-based, human; conditions: MELN cells; for inhibition of luciferase stimulation by E2 (ER antagonism): with 10 nM E2, Tam 1 μM
mouse brain homogenate = assay: DDA neosynthesis assay; format: biochemical; conditions: 2 μM [14C]-5,6α-EC, His 0.5–200 μM, 37 °C, 10 min
[7] = B16F10, treated every 5 days from day of implantation, DDA 0.37 μg kg−1 s.c.
[8] = TS/A tumours, DDA 3.7 μg kg−1, 30 days

ChEH inhibition (in words) (ChEH [1]): unable to inhibit ChEH
SMILES: C[C@H](CCCC(C)(C)O)[C@H]1CC[C@H]2[C@@H]3CC=C4C[C@@H](O)CC[C@]4(C)[C@H]3CC[C@]12C [Compound 25-OHCh]
ChEH inhibition (in words) (ChEH [2]): did not inhibit ChEH

ChEH inhibition (in words) (ChEH [3]; TSA cells): inactive against ChEH
ChEH inhibition (in words) (ChEH [5]; B16F10 cells): inactive against ChEH
ChEH inhibition (in words) (ChEH [6]; SK-Mel-28 cells): inactive against ChEH
ChEH inhibition (in words) (ChEH [1]): did not inhibit ChEH activity
SMILES: CC(C)CCC[C@@H](C)[C@H]1CC[C@H]2[C@@H]3C[C@@H](n4cncc4CCN)[C@@]4(O)C[C@@H](O)CC[C@]4(C)[C@H]3CC[C@]12C [Compound C17, 5α-hydroxy-6β-[5-(2-amino-ethyl)-imidazol-1-yl]-cholestan-3β-ol]

IC50 (ChEH [1]): 12000 ± 2900 nM
IC50 of ChEH inhibition, fold higher than DDA (ChEH [1]): 100 fold
SMILES: CC(C)CCC[C@@H](C)[C@H]1CC[C@H]2[C@@H]3[C@H](O)C=C4C[C@@H](O)CC[C@]4(C)[C@H]3CC[C@]12C [Compound 7α-OHCh, 7α-hydroxycholesterol]
ChEH inhibition (in words) (ChEH [2]): inhibited ChEH in microsomes from rat liver

Second part, the compound before the results:

SMILES: CC(C)CCC[C@@H](C)[C@H]1CC[C@H]2[C@@H]3C(=O)C=C4C[C@@H](O)CC[C@]4(C)[C@H]3CC[C@]12C [7-ketocholesterol]
IC50 (ChEH [1]): 5090 ± 1400 nM
IC50 of ChEH inhibition, fold higher than DDA (ChEH [1]): 42 fold
ChEH inhibition (in words) (ChEH [2]): inhibited ChEH in microsomes from rat liver

SMILES: CC(C)CCC[C@@H](C)[C@H]1CC[C@H]2[C@@H]3C[C@@H](NCCc4c[nH]cn4)[C@@]4(O)C[C@@H](O)CC[C@]4(C)[C@H]3CC[C@]12C [DDA, 5α-Hydroxy-6β-[2-(1H-imidazol-4-yl)-ethylamino]-cholestan-3β-ol]
survivors at day 50 (B16F10 melanoma tumours; [7]): 40%
tumour growth vs control (B16F10 melanoma tumours; [7]): significantly inhibited tumour growth
melanin production in tumour sections (Masson–Fontana) (B16F10 melanoma tumours; B16F10 tumours, DDA 3.7 μg kg−1, 23 days): increased production of melanin
intra-tumour immune cell infiltration (CD3, CD11c) (B16F10 melanoma tumours; B16F10 tumours, DDA 3.7 μg/kg, 23 days): increased infiltration of CD3^+ T lymphocytes and CD11c^+ dendritic cells
mEH inhibition (in words) (rat mEH): did not inhibit these enzymes; also recorded: not an inhibitor
increase in ORO staining of neutral lipid droplets vs vehicle (TS/A cells; 1 μM DDA): 2.4 fold
increase in intracellular triglycerides vs vehicle (TS/A cells; 1 μM DDA): 7 fold
MFGE8/lactadherin (immunostaining, flow cytometry) (TS/A cells; 2.5 μM DDA): increased
increase in ORO staining of neutral lipid droplets vs vehicle (TS/A cells; 2.5 μM DDA): 3 fold
increase in intracellular triglycerides vs vehicle (TS/A cells; 2.5 μM DDA): 9 fold
IC50 (ChEH [3]): 284 ± 70 nM
MFGE8/lactadherin expression in tumour sections (immunohistochemistry) (TS/A mammary tumours; [8]): increased expression of milk fat globule (MFGE8)/lactadherin
neutral lipid droplets in tumour sections (ORO) (TS/A mammary tumours; [8]): increased accumulation of neutral lipid droplets
intra-tumour immune cell infiltration (CD3, CD11c) (TS/A mammary tumours; TS/A tumours, DDA 3.7 μg/kg, 30 days): increased infiltration of CD3^+ T lymphocytes and CD11c^+ dendritic cells
animal survival at day 50 (TS/A mammary tumours; TS/A, treated every 5 days from day of implantation, DDA 0.37 μg kg−1 s.c.): 60%
sEH inhibition (in words) (Human sEH): did not inhibit these enzymes; also recorded: not an inhibitor
melanin content (B16F10 cells): increased in a concentration-dependent manner up to 2.5 μM DDA
tyrosinase activity (B16F10 cells): increased activity of tyrosinase
modality of ChEH inhibition (ChEH [4]): competitive
IC50 (ChEH [5]): 252 ± 81 nM
IC50 (ChEH [6]): 72 ± 15 nM
IC50 (ChEH [1]): 120 ± 20 nM
stimulation of luciferase expression (ER agonism) (ER; increasing concentrations, without E2): did not stimulate the expression of luciferase
inhibition of luciferase stimulation by E2 (ER antagonism) (ER): did not inhibit luciferase stimulation by 17β-estradiol

SMILES: CC/C(=C(\c1ccccc1)c1ccc(OCCN(C)C)cc1)c1ccccc1 [Tam, Tamoxifen, reference compound]
inhibition of luciferase stimulation by E2 (ER antagonism) (ER): completely inhibited luciferase expression

SMILES: NCCc1c[nH]cn1 [His, histamine]
apparent Vmax of DDA formation (mouse brain homogenate): 0.12±0.04 pmol per mg protein per min
